Measured values: ChEMBL document CHEMBL1122288, “Relationship between metabolism and radioprotective activity of 2-phenylthiazolidine and its m-bromo derivative” (J Med Chem, 1983)
Values belong to the compound of their own block, whether it stands above or below them.

Legend:
Mus musculus [1] = assay: Percent survival at 1 hr time interval between administration (500 mg/kg, ip) and irradiation* in mice; format: functional
Mus musculus [2] = assay: Percent survival at 2 hr time interval between administration (500 mg/kg, ip) and irradiation* in mice; format: functional
Mus musculus [3] = assay: Percent survival at 15 min time interval between administration (500mg/kg, ip) and irradiation* in mice; format: functional
Mus musculus [4] = species on record: Mus musculus; assay: Lethal dose in mice; format: functional
Mus musculus [5] = assay: Percent survival at 6 hr time interval between administration (500 mg/kg, ip) and irradiation* in mice; format: functional
Mus musculus [6] = assay: fecal levels excreted after administration of 2-(3-bromophenyl)thiazolidine(500 mg/kg) to mice measured at 0-30h; format: ADME, organism-based; details: in vivo
Outline: (§1)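 Radiolabelled compound ([³⁵S] or [α-¹⁴C]) given intraperitoneally in Miglyol 812 to mice, which were then housed in separate metabolic cages and fed normally. Faeces were collected over 0-30 h, pounded and counted by liquid scintillation. Values are percent of injected dose, given as mean ± standard error. Each line has its own number of experiments.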

Mus musculus [7] = assay: fecal levels excreted after administration of 2-phenylthiazolidine (500 mg/kg) to mice measured at 0-30h; format: ADME, organism-based; details: in vivo; outline: as §1
Mus musculus [8] = assay: fecal levels excreted after administration of benzaldehyde (250 mg/kg) to mice measured at 0-30h; format: ADME, organism-based; details: in vivo
Outline: (§2)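 [α-14C]Benzaldehyde was given at 250 mg/kg intraperitoneally in Miglyol 812. Mice were kept in separate metabolic cages and fed normally. Urine was collected at 6, 24 and 30 h, and feces were pounded. Radioactivity was measured by liquid scintillation counting and expressed as percent of injected dose excreted, given as mean ± standard error of 4 experiments.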

[9] = urine levels excreted after administration of benzaldehyde (250 mg/kg) to mice measured at 0-24 hr; format: ADME, organism-based; details: mouse, read-out: Excretion; outline: as §2
Mus musculus [10] = assay: urine levels excreted after administration of benzaldehyde (250 mg/kg) to mice measured at 0-6 hr; format: ADME, organism-based; details: in vivo; outline: as §2
[11] = urine levels excreted after administration of benzaldehyde (250 mg/kg) to mice measured at 24-30 hr; format: ADME, organism-based; details: mouse, read-out: Excretion; outline: as §2
Mus musculus [12] = assay: Percent survival at 15 min time interval between administration (225 mg/kg, ip) and irradiation* in mice; format: functional
Mus musculus [13] = assay: Percent survival at 2 hr time interval between administration (225 mg/kg, ip) and irradiation* in mice; format: functional
Mus musculus [14] = assay: Percent survival at 1 hr time interval between administration (225mg/kg, ip) and irradiation* in mice; format: functional
[15] = urine levels excreted after administration of cysteamine (175 mg/kg) to mice measured at 24-30 hr; format: ADME, organism-based; details: mouse, read-out: Excretion
Outline: (§3)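 [³⁵S]cysteamine 175 mg/kg given intraperitoneally in Miglyol 812 to mice, which were then housed in separate metabolic cages and fed normally. Urine was sampled at 6, 24 and 30 h and counted by liquid scintillation. Values are percent of injected dose excreted, as mean ± standard error of 4-5 experiments. The Mann-Whitney-Wilcoxon test was used for significance.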

Mus musculus [16] = assay: urine levels excreted after administration of cysteamine (175 mg/kg) to mice measured at 0-24 hr; format: ADME, organism-based; details: in vivo; outline: as §3
Mus musculus [17] = assay: urine levels excreted after administration of cysteamine (175 mg/kg) to mice measured at 0-6 hr; format: ADME, organism-based; details: in vivo; outline: as §3
Mus musculus [18] = assay: faecal levels excreted after administration of cysteamine (175 mg/kg) to mice measured at 0-30h; format: ADME, organism-based; details: in vivo; outline: as §1

SMILES: c1ccc(C2NCCS2)cc1 (stereo not drawn)
- Survival (Mus musculus [1]): 100%
- Survival (Mus musculus [2]): 100%
- Survival (Mus musculus [3]): 100%
- LD50 (Mus musculus [4]): 1000 mg/kg
- Survival (Mus musculus [5]): 85%

SMILES: Brc1cccc(C2NCCS2)c1 (stereo not drawn)
- Survival (Mus musculus [1]): 100%
- Survival (Mus musculus [3]): 20%
- Excretion (Mus musculus [6]): 0.43%
- LD50 (Mus musculus [4]): 1000 mg/kg

- Excretion (Mus musculus [7]): 0.42%
SMILES: c1ccc(C2NCC[35S]2)cc1 (stereo in doubt; 1a)

- Excretion (Mus musculus [7]): 0.6%
SMILES: c1ccc(C2NCC[35S]2)cc1 (stereo in doubt; 1b)

SMILES: O=Cc1ccccc1 [BENZALDEHYDE]
- Excretion (Mus musculus [8]): 0.43%
- dose excreted [9]: 84.2%
- Excretion (Mus musculus [10]): 52.6%
- dose excreted [11]: 5%

SMILES: NCCS [CYSTEAMINE]
- Survival (Mus musculus [12]): 95%
- Survival (Mus musculus [13]): 45%
- Survival (Mus musculus [14]): 80%
- dose excreted [15]: 4.1%
- LD50 (Mus musculus [4]): 450 mg/kg
- Excretion (Mus musculus [16]): 55.7%
- Excretion (Mus musculus [17]): 42.6%
- Excretion (Mus musculus [18]): 0.92%
